Assay results reported in ChEMBL document CHEMBL1156125, “Pentacycle derivatives as cannabinoid CB1 receptor ligands” (Bioorg Med Chem Lett, 2009).

Columns and labels:
Cannabinoid receptor 1 = Cannabinoid receptor 1 (Rattus norvegicus, UniProt P20272); assay: Displacement of [3H]CP-55940 from CB1 receptor in Sprague-Dawley rat cerebellar membrane; parameters: species or system Cerebellum
Procedure, shortened: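 Pelleted membranes were incubated with 3 nM [3H]CP55,940, 0.5% fatty-acid-free BSA and a range of ligand concentrations for 1 h at 30 °C. Bound ligand was filtered on PEI-soaked GF/B and counted by scintillation; IC50 reported.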

[1] = Selectivity ratio of IC50 for human CB2 to IC50 for rat CB1
Procedure, shortened: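 Competitive radioligand binding in TME buffer (50 mM Tris–HCl, 1 mM EDTA, 3 mM MgCl2, pH 7.4) with 0.5% fatty-acid-free BSA, 1 h at 30 °C. rCB1 used male Sprague-Dawley rat cerebellar membranes with 3 nM [3H]CP55,940. hCB2 used membranes from CHO K-1 cells transfected with human CB2, with 3 nM [3H]WIN55,212-2. Bound ligand was filtered and counted by scintillation. Ratio = hCB2 IC50 / rCB1 IC50.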

Cannabinoid receptor 2 = Cannabinoid receptor 2 (Homo sapiens, UniProt P34972); assay: Displacement of [3H]WIN-552122 from human CB2 receptor expressed in CHOK1 cells; assay type: cell-based, CHO-K1
Cannabinoid receptor 2, sequence (P34972 whole entry): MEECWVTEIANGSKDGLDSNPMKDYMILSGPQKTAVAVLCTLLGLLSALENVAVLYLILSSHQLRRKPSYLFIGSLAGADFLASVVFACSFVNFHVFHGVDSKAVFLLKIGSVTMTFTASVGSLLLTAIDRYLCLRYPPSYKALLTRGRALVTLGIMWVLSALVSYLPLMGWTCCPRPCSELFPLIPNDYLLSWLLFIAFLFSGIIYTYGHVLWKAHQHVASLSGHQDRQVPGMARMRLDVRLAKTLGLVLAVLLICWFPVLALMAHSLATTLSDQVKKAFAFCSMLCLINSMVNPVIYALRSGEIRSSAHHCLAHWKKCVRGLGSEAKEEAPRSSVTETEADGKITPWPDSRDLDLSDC
Procedure, shortened: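 Membranes came from CHO K-1 cells transfected with human CB2 and were prepared in TME buffer (pH 7.4) with centrifugation at 48,000g. Competition used 3 nM [3H]WIN55,212-2 in TME with 0.5% fatty-acid-free BSA across a range of ligand concentrations, 1 h at 30 °C.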

Rattus norvegicus = assay: Systemic clearance in rat at 5 mg/kg, po; assay type: ADME, organism-based; parameters: dose 5 mg/kg, route oral; details: in vivo
[2] = Cmax in rat at 5 mg/kg, po after 1.3 hrs; assay type: ADME, organism-based; parameters: dose 5 mg/kg, route oral; details: in vivo
[3] = Oral bioavailability in rat at 5 mg/kg; assay type: ADME, organism-based; details: in vivo
[4] = Elimination half life in rat at 5 mg/kg, po; assay type: ADME, organism-based; parameters: dose 5 mg/kg, route oral; details: in vivo, read-out: beta t1/2 (converted)
[5] = target: Cannabinoid receptor 1 (Homo sapiens) (UniProt P21554); assay: Binding affinity to human CB1 receptor expressed in CHO cells by luciferase reporter gene assay
Cannabinoid receptor 1 (Homo sapiens), sequence (P21554 whole entry, looked up): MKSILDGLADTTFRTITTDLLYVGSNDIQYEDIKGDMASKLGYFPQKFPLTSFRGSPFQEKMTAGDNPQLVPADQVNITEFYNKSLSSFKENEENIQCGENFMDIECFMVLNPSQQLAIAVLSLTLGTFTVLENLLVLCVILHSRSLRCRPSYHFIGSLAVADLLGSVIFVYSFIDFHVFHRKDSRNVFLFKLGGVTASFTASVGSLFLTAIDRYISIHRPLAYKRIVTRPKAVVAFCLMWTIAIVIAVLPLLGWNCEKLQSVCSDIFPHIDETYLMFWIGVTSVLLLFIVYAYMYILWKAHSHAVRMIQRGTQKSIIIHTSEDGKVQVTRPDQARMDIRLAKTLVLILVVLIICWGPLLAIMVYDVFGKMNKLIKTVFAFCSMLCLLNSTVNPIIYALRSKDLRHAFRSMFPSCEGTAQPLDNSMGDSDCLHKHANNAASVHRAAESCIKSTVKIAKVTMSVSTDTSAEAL

Cannabinoid receptor 1, sequence (P20272 whole entry): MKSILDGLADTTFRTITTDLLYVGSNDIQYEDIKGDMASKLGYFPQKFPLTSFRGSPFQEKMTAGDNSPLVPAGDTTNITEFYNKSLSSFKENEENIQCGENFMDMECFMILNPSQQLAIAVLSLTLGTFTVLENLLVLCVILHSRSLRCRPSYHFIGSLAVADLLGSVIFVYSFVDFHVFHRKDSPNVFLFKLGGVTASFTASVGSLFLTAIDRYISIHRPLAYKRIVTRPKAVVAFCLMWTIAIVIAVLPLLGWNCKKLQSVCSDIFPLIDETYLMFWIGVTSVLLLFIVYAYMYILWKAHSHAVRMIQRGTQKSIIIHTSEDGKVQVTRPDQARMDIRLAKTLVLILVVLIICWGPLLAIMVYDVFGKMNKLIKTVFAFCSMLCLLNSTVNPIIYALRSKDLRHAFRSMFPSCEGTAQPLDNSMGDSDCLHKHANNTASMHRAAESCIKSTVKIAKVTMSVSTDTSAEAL

IC50 (Cannabinoid receptor 1) [nM]	SMILES	also measured
3.69	Cc1nnc(-c2c(-c3nnc(C(C)(C)C)o3)nn(-c3ccc(Cl)cc3Cl)c2-c2ccc(Br)cc2)s1	
3.03	Cc1nnc(-c2c(-c3nnc(C4(c5ccc(Cl)cc5)CC4)s3)nn(-c3ccc(Cl)cc3Cl)c2-c2ccc(Cl)cc2)s1	
10.3	Cc1nnc(-c2c(-c3nnc(C4(c5ccc(Cl)cc5)CC4)o3)nn(-c3ccc(Cl)cc3Cl)c2-c2ccc(Cl)cc2)s1	
2.56	Cc1nnc(-c2c(-c3nnc(C(C)(C)C)s3)nn(-c3ccc(Cl)cc3Cl)c2-c2ccc(Br)cc2)s1	Ratio IC50 [1]: 167; IC50 (Cannabinoid receptor 2): 427 nM
3.23	Cc1nnc(-c2c(-c3nnc(C4(c5ccc(Cl)cc5)CC4)s3)nn(-c3ccc(Cl)cc3Cl)c2-c2ccc(Cl)cc2)o1	
2.13	Cc1nnc(-c2c(-c3nnc(C4(c5ccc(Cl)cc5)CC4)o3)nn(-c3ccc(Cl)cc3Cl)c2-c2ccc(Br)cc2)s1	
4.14	Cc1nnc(-c2c(-c3nnc(C4(C(F)(F)F)CC4)o3)nn(-c3ccc(Cl)cc3Cl)c2-c2ccc(Cl)cc2)s1	
6.47	Cc1nnc(-c2c(-c3nnc(C(C)(C)C)o3)nn(-c3ccc(Cl)cc3Cl)c2-c2ccc(Cl)cc2)o1	
3.7	Cc1nnc(-c2c(-c3nnc(C4(c5ccc(Cl)cc5)CC4)s3)nn(-c3ccc(Cl)cc3Cl)c2-c2ccc(Br)cc2)s1	Ratio IC50 [1]: > 2700; IC50 (Cannabinoid receptor 2): > 10000 nM
4.91	Cc1nnc(-c2c(-c3nnc(C4(c5ccc(Cl)cc5)CC4)o3)nn(-c3ccc(Cl)cc3Cl)c2-c2ccc(Br)cc2)o1	
4.44	Cc1nnc(-c2c(-c3nnc(C4(c5ccc(Cl)cc5)CC4)s3)nn(-c3ccc(Cl)cc3Cl)c2-c2ccc(Br)cc2)o1	
1.72	Cc1nnc(-c2c(-c3nnc(C4(C(F)(F)F)CC4)o3)nn(-c3ccc(Cl)cc3Cl)c2-c2ccc(Br)cc2)s1	clearance (Rattus norvegicus): 12.6 mL/min/kg; Cmax [2]: 30 ng/mL; bioavailability [3]: 7.2%; Ratio IC50 [1]: 142; IC50 (Cannabinoid receptor 2): 245 nM; half-life [4]: 18.4 h; IC50 [5]: 38.5 nM
2.83	Cc1nnc(-c2c(-c3nnc(C(C)(C)C)o3)nn(-c3ccc(Cl)cc3Cl)c2-c2ccc(Cl)cc2)s1	
4.93	Cc1nnc(-c2c(-c3nnc(C(C)(C)C)s3)nn(-c3ccc(Cl)cc3Cl)c2-c2ccc(Br)cc2)o1	
26.9	Cc1nnc(-c2c(-c3nnc(C4(C(F)(F)F)CC4)s3)nn(-c3ccc(Cl)cc3Cl)c2-c2ccc(Cl)cc2)o1	
3.93	Cc1nnc(-c2c(-c3nnc(C4(c5ccc(Cl)cc5)CC4)o3)nn(-c3ccc(Cl)cc3Cl)c2-c2ccc(Cl)cc2)o1	
14.7	Cc1nnc(-c2c(-c3nnc(C4(C(F)(F)F)CC4)o3)nn(-c3ccc(Cl)cc3Cl)c2-c2ccc(Cl)cc2)o1	
7.39	Cc1nnc(-c2c(-c3nnc(C4(C(F)(F)F)CC4)s3)nn(-c3ccc(Cl)cc3Cl)c2-c2ccc(Cl)cc2)s1	
4.7	Cc1nnc(-c2c(-c3nnc(C4(C(F)(F)F)CC4)o3)nn(-c3ccc(Cl)cc3Cl)c2-c2ccc(Br)cc2)o1	
2.56	Cc1nnc(-c2c(-c3nnc(C(C)(C)C)o3)nn(-c3ccc(Cl)cc3Cl)c2-c2ccc(Br)cc2)o1	Ratio IC50 [1]: 162; IC50 (Cannabinoid receptor 2): 414 nM
4.86	Cc1nnc(-c2c(-c3nnc(C4(C(F)(F)F)CC4)s3)nn(-c3ccc(Cl)cc3Cl)c2-c2ccc(Br)cc2)o1	

SMILES	IC50 (Cannabinoid receptor 1) [nM]	also measured
Cc1nnc(-c2c(-c3nnc(C4(C(F)(F)F)CC4)s3)nn(-c3ccc(Cl)cc3Cl)c2-c2ccc(Br)cc2)s1	4.21	
